Screening data deposited in PubChem by The Scripps Research Institute Molecular Screening Center.
NPY-Y2 PAM-ag = potentiates or activates human NPY-Y2 receptor. P49146. cells expressing NPY-Y2, potentiator/agonist read-out. activation, % at 3.6 µM. hit rate 0.45% among 220,000. AID 1359; in the data active = activation above about 27%;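 also: cells stimulated with NPY near EC25 plus isoproterenol at EC100; 0% = vehicle plus submaximal agonist and 100% = vehicle plus saturating agonist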
NPY Y2 blocker = blocks the human neuropeptide Y Y2 receptor | hit rate 0.99% among 140,000 | NPY-Y2 expressing cells, antagonist mode | inhibition, % at 2.7 µM | P49146; in the data active = inhibition above about 17%;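 also: 0% = vehicle with agonist challenge and 100% = reference antagonist with challenge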
NPY1 pot ag = potentiates or activates human NPY-Y1 receptor; AID 1304; hit rate 0.37% among 220,000; NPY-Y1 expressing cells, potentiator/agonist activation; activation, % at 3.6 µM; in the data active = activation above about 33%, passing the limit was not always enough;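 also: cells stimulated with NPY at EC10 then isoproterenol at EC100; 0% = low agonist plus stimulus and 100% = saturating agonist plus stimulus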
Target sequence (P25929 whole entry, looked up): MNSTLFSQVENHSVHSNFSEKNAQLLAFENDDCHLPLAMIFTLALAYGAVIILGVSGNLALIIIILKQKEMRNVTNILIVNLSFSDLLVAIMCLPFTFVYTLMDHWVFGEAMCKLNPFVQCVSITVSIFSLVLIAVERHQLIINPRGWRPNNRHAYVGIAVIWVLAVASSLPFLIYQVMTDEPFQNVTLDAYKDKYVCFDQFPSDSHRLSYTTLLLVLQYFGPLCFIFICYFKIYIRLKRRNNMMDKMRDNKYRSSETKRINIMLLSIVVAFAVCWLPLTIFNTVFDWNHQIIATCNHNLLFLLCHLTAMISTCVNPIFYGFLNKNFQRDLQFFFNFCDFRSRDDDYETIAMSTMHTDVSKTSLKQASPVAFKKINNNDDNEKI
NPY Y1 blocker = antagonists of human neuropeptide Y receptor Y1. P25929. HEK293-CNG Y1 cells, membrane potential fluorescence; NPY at EC95, then isoproterenol. inhibition, % at 3.6 µM. hit rate 1% among 200,000. AID 1040;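 active = inhibition above the campaign mean inhibition of all tested compounds plus 3 SD, cut at about 20% in these data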;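 also: 0% = DMSO wells given NPY plus isoproterenol and 100% = isoproterenol alone without NPY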
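Test system: HEK293 cells co-expressing NPY Y1 receptor and cyclic-nucleotide gated channel; Also added: NPY (25 nM), isoproterenol (1 µM), Ro 20-1724 (25 µM); Compound dosing: one concentration, 3.6 µM, in 0.4% DMSO; Timing: dye 3 h, compound 60 min room temperature, stimulation 45 min; Technique: Membrane-potential fluorescent dye readout.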
Starred values were filed as active, the others as inactive; . = no result shown. Sampled rows, rich in hits. Any-hit rate of the full collection: about 1.9%.

SMILES	NPY-Y2 PAM-ag	NPY Y2 blocker	NPY1 pot ag	NPY Y1 blocker
c1ccc(Cc2nnc3sc(-c4ccccn4)nn23)cc1	-2.6	6.8	-25.1	5.0
Clc1ccc(NC2=NCCCCC2)cc1	9.8	0.6	7.0	45.7*
COc1cc2c(cc1OC)-c1cc(NC3CCCCCCC3)nc(=O)n1CC2	-53.7	72.4*	-65.4	64.1*
CC(NC(=O)Cn1ncc(Cl)c(Cl)c1=O)C12CC3CC(CC(C3)C1)C2 (stereo not given)	72.0*	1.5	81.8*	-16.4
O=C(c1ccc(F)cc1)N(NC(=O)C(O)(c1ccccc1)c1ccccc1)c1ccccc1	-2.8	29.6*	-55.7	48.8*
N#Cc1c(Oc2ccc3ccccc3c2)sc(C(=O)c2ccccc2)c1N	-8.1	0.3	-4.3	4.7
CCC(C)N(C(=O)COc1ccc(NC(C)=O)cc1)C1CCS(=O)(=O)C1 (stereo not given)	4.7	.	5.8	1.9
COCCOC(=O)c1c(C)oc2ccc(O)c(CN3CCC(C)CC3)c12	-7.9	12.9	-15.3	14.6
COc1ccc(CNC(=O)C2=CCN(S(=O)(=O)c3ccc(C)cc3)CC2)cc1	8.4	.	-2.1	.
CCC(=O)N1CCN(c2ccc(Cl)cc2NC(=O)c2ccc(Br)o2)CC1	-0.7	17.4*	-31.0	8.6
Nc1ccc(Nc2ccccc2)c(Cl)c1	17.6	1.7	19.0	-3.0
COc1ccccc1NC(=O)OCC#CCOC(=O)Nc1ccccc1OC	-6.8	.	-35.4	.
S=c1[nH]nc(-c2cc(-c3ccco3)[nH]n2)n1-c1ccccc1Cl	0.9	16.6	7.2	0.2
NNC(=O)CNC(=O)CNS(=O)(=O)c1ccccc1	-5.1	.	16.1	0.4
c1ccc(CCCCNCC2COc3ccccc3O2)cc1 (stereo not given)	-18.8	.	-4.5	20.3*
COc1ccccc1N1CCN(c2nc(C)nc3c2oc2ccccc23)CC1	-20.5	19.5*	-30.8	31.9*
O=C(O)COc1ccc2c(-c3ccccc3)cc(=O)oc2c1	-41.0	6.9	-22.6	20.1*
C[C@@H]1C=C[C@](Cc2ccccc2)(C(=O)NCCc2c[nH]c3ccccc23)N1C(=O)c1ccccc1	-0.5	18.6*	-29.9	34.6*
O=C(O)CCc1ccc(-c2ccc(Cl)cc2)o1	-28.7	14.7	-36.3	16.8
CC1(C)Cc2cccc(OCC(O)CNCc3ccccn3)c2O1 (stereo not given)	65.7*	4.6	80.3*	-5.7
CC1CCC(C(C)C)C(OCC(O)CNC(C)(C)C)C1 (stereo not given)	99.4*	.	105.8*	-6.3
Nc1nc(-c2c(Cl)cccc2Cl)no1	7.7	.	-21.9	.
CCOc1ccc(/C=C/[N+](=O)[O-])c2ccccc12	-10.7	27.4*	-14.6	32.1*
CC(=O)Cc1nnn(-c2cc(C)on2)n1	-6.0	.	0.2	.
CCOCCCNC(=O)c1ccc(N2CCCC2)c(NS(=O)(=O)c2ccc(C)cc2)c1	32.8*	.	57.8*	-9.3
SMILES	NPY-Y2 PAM-ag	NPY Y2 blocker	NPY1 pot ag	NPY Y1 blocker
CCOC(=O)c1c(-c2ccccc2)oc2ccc(O)c(CN3CCCC3)c12	-43.6	22.8*	-42.6	38.8*
NC(=O)c1c(NC(=O)CSc2nnc(-c3ccco3)n2-c2ccccc2)sc2c1CCC2	16.1	1.7	32.5	-1.8
Cn1cnnc1SCc1ccc(C(=O)N=Nc2c(O)n(Cc3ccc(Cl)cc3)c3ccccc23)cc1	46.1*	-1.9	47.3*	-7.9
COc1ccc(N(CC(=O)NCc2ccc(C)cc2)S(=O)(=O)c2c(C)nn(C)c2C)cc1	3.6	0.0	-13.1	0.2
Cc1ccc(-c2nnc(-c3cccc(Br)c3)o2)cc1	-3.6	12.9	-20.2	2.8
Cc1ccc2[nH]c3c(N4CCN(Cc5ccc6c(c5)OCO6)CC4)ncnc3c2c1	5.6	1.6	-3.6	-8.3
C/C(N)=C(/C#N)C(=O)CSc1ncnc2ccccc12	97.7*	9.3	94.2*	-11.3
Cc1ccccc1/C=c1\s/c(=C\C(=O)C(C)(C)C)[nH]c1=O	-21.3	24.0*	-7.3	21.8*
Cc1ccc(C)c(NC(=S)NCC(c2ccccc2)N(C)C)c1 (stereo not given)	-4.6	.	0.6	-2.0
O=[N+]([O-])c1cc(Cl)ccc1N1CCN(c2cccc(C(F)(F)F)c2)CC1	-6.5	20.5*	6.1	20.1*
COc1ccc(NC2=NCC(Cc3ccc(Br)cc3)S2)cc1 (stereo not given)	7.9	4.1	-36.0	5.1
Cc1ccc(NC(=O)c2ccc(OC(F)(F)F)cc2)cc1S(=O)(=O)N(C)C	-12.2	2.2	11.7	-0.5
O=C(N/N=C/c1ccc(Cl)cc1)c1sccc1OCc1ccc(F)cc1	-153.2	113.4*	-227.4	109.3*
CC(=O)N1CCN(c2ccccc2NC(=O)Cc2ccc(Cl)cc2)CC1	-2.4	.	-5.0	4.3
COCCNC(=S)N1CCc2cc(OC)c(OC)cc2C1COc1ccc(C(C)C)cc1 (stereo not given)	-6.4	-0.8	-35.0	-2.0
COc1ccc(/C=C/C(=O)OCC(=O)Nc2ccc(N3CCOCC3)cc2)cc1OC	-0.3	.	2.3	.
CC(=O)Oc1ccc(C(=O)Nc2cc(NC(=O)c3ccc(OC(C)=O)cc3)cc(C(=O)NC(C)(C)C)c2)cc1	0.1	0.1	4.5	0.7
CC(=O)N/C(=C/c1ccc2c(c1)OCO2)C(=O)NCc1ccccc1	-3.1	.	9.9	-6.4
C=CCn1c(=NC(=O)c2ccccc2[N+](=O)[O-])sc2cc(S(C)(=O)=O)ccc21	-0.6	1.8	-12.2	0.8
O=C(NCc1ccc(F)cc1)C(=O)NCC1OCCN1C(=O)c1cccs1 (stereo not given)	2.4	0.7	4.5	-5.7
COCCNC(=O)c1onc(CSc2cc(C)ccc2C)c1C(=O)O	-23.0	10.3	-6.2	7.0
O=C(NCCCn1ccnc1)c1cc([N+](=O)[O-])cc([N+](=O)[O-])c1	77.8*	1.2	61.4*	1.2
Cc1cncn1CCc1nc2c3ccccc3nc(SCC(=O)Nc3cccc(Cl)c3)n2n1	-25.6	32.9*	-107.2	48.9*
N#CCCN(Cc1cccnc1)C(=S)NC1CC2C=CC1C2 (stereo not given)	-0.1	.	10.9	.
CC1(C)Cc2cccc(OCC(O)CN3CCN(c4ccccn4)CC3)c2O1 (stereo not given)	91.0*	1.1	103.9*	-14.7
SMILES	NPY-Y2 PAM-ag	NPY Y2 blocker	NPY1 pot ag	NPY Y1 blocker
COC(=O)c1cc2c(ccn2-c2ccc(F)cc2)n1CC(=O)N1CCN(C(=O)c2ccco2)CC1	2.8	3.7	-15.3	-1.1
CC(C)c1[nH]nc2c1C(c1cccc(OC(=O)N3CCOCC3)c1)C(C#N)=C(N)O2 (stereo not given)	-0.2	20.4*	-30.5	130.6*
O=C(O)C1CC1c1ccc(Br)cc1 (stereo not given)	-35.4	14.5	-42.5	31.1*
COc1cc2c(cc1OC)-c1cc(NC3CC3)nc(=O)n1CC2	2.5	4.0	-6.6	10.6
Cc1cccc(NC(=O)CCC(=O)OCC(=O)c2ccc(Oc3ccc([N+](=O)[O-])cc3)cc2)c1	47.5*	-1.0	52.9*	6.6
CC(C)C(=O)N1CCN(c2ccccc2NC(=O)Cc2ccc(Cl)cc2)CC1	-6.3	20.4*	-6.2	43.5*
COc1cc(/C=N/NC(=O)CCOc2ccccc2C)cc(Br)c1O	-3.7	.	-1.9	6.7
